pEC50, pIC50, pKi: −log10 of the molar value.
Tests used:
[1] = biological target: T1, Metabotropic glutamate receptor 5 (Rattus norvegicus, UniProt P31424); test: Displacement of [3H]-MPEP from mGluR5 in rat brain; type: tissue-based
Method in brief: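 Radioligand displacement binding using [3H]MPEP on rat brain membranes.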

[2] = biological target: T1, Metabotropic glutamate receptor 5; test: Antagonist activity at rat mGluR5 expressed in HEK293T cells assessed as inhibition of glutamate-induced calcium flux by calcium fluorescence assay; type: functional, cell-based, HEK-293T
Method in brief: (§1)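 Rat mGluR5-expressing cells loaded with a calcium-sensitive fluorescent dye receive vehicle or test compound. After 2.5 min, an EC20 concentration of glutamate is added, then an EC80 concentration 1 min later. This triple-add protocol allows simultaneous detection of agonist, potentiator and antagonist activity. Intracellular calcium release is read kinetically in every well by an imaging plate reader.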

[3] = biological target: Metabotropic glutamate receptor 5 (Rattus norvegicus) (UniProt P31424); test: Agonist activity at rat mGluR5 expressed in HEK293T cells assessed as increase of glutamate-induced calcium flux by calcium fluorescence assay relative to control; type: functional, cell-based; details: HEK-293T; method in brief: as §1
[4] = biological target: T1, Metabotropic glutamate receptor 5; test: Agonist activity at rat mGluR5 expressed in HEK293T cells assessed as effect on glutamate-induced calcium flux by calcium fluorescence assay; type: functional, cell-based, HEK-293T; method in brief: as §1

T1 sequence (P31424 whole entry): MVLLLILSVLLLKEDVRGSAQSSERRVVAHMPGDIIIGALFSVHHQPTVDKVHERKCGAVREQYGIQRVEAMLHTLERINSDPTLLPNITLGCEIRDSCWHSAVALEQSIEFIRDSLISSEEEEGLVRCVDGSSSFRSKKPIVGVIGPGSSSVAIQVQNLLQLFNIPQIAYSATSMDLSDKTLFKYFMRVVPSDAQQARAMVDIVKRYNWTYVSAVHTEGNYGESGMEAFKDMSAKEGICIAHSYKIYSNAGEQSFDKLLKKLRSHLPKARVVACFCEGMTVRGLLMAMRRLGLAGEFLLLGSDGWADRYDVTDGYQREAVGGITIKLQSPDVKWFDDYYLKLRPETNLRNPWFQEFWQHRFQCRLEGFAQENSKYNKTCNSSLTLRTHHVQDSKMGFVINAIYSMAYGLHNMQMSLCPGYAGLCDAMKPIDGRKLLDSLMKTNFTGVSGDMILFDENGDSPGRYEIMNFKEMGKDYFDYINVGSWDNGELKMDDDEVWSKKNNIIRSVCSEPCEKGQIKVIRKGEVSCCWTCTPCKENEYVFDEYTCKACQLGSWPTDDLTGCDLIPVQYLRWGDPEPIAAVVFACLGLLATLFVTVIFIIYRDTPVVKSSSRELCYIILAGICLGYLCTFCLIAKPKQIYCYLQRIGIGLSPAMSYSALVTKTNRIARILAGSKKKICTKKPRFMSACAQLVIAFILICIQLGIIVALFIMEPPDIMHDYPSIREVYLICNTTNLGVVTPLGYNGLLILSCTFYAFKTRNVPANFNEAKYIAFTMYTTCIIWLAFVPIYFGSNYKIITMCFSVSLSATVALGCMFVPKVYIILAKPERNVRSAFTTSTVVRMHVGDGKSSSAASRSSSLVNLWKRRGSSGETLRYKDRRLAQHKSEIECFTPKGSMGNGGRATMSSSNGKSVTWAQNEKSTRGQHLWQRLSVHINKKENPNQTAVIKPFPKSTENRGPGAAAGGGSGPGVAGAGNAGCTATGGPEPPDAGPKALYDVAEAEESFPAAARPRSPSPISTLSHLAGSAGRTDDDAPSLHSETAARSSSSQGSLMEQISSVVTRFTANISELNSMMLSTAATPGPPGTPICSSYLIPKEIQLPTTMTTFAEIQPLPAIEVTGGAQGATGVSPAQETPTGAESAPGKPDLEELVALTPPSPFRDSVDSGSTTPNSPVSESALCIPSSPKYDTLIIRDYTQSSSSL
Chain of Metabotropic glutamate receptor 5 (Rattus norvegicus) (P31424 21-1203 limits assumed): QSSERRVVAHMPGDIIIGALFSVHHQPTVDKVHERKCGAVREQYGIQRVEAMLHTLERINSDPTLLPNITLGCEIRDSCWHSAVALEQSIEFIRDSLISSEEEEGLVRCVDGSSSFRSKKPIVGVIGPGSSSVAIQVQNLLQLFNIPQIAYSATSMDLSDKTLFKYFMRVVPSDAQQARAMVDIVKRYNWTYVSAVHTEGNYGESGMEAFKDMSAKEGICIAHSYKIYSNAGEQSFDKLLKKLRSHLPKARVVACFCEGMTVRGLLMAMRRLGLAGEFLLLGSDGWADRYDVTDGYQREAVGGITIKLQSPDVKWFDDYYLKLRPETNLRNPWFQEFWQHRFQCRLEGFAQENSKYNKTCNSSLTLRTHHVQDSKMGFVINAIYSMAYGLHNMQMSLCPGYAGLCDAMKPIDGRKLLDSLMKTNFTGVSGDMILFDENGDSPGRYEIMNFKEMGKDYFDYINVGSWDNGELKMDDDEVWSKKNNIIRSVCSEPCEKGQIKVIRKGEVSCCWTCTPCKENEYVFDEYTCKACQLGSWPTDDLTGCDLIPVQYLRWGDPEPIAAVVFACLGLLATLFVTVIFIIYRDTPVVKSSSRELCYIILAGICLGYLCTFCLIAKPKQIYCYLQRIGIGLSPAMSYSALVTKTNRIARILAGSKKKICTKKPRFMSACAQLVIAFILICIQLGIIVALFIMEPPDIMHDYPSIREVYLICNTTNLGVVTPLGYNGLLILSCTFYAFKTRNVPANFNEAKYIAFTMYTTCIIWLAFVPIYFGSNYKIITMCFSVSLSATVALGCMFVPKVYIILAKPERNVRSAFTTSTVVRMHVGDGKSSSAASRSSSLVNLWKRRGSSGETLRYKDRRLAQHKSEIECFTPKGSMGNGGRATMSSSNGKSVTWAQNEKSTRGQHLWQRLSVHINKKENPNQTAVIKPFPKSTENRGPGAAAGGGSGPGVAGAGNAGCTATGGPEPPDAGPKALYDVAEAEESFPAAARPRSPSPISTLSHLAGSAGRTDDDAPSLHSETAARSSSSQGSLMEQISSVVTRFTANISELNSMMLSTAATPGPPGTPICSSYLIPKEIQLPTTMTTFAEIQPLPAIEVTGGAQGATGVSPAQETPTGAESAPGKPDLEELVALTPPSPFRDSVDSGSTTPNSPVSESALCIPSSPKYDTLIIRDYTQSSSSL

pKi [1]	pIC50 [2]	Activity [3] [%]	pEC50 [4]	SMILES
6.12	6.77	–	–	CCc1cccc(NC(=O)c2cc(F)cc(C#N)c2)n1
6.49	6.78	–	–	CCCc1cccc(NC(=O)c2cc(F)cc(C#N)c2)n1
5.98	5.81	–	–	CCCCc1cccc(NC(=O)c2cc(F)cc(C#N)c2)n1
6.46	–	67.6	6.19	O=C(Nc1cc(-c2ccccc2)nn1-c1ccccc1Cl)c1cc(-c2cc(F)cc(F)c2)ccn1
5.55	5.38	–	–	Cc1ccc(NC(=O)c2cc(F)cc(C#N)c2)nc1
7.43	–	61.8	5.38	N#Cc1cc(C(=O)Nc2cc(-c3ccccc3)nn2-c2ccccc2Cl)ccc1-c1ccccc1
< 5.00	–	50.2	5.66	N#Cc1cc(C(=O)Nc2cc(-c3ccccc3)nn2-c2ccccc2Cl)ccc1-c1cccc2ccccc12
5.69	–	–	< 4.52	N#Cc1cc(C(=O)Nc2cc(-c3ccccc3)nn2-c2ccccc2Cl)ccc1-c1cccc(F)c1
7.64	–	68	5.61	N#Cc1cc(C(=O)Nc2cc(-c3ccccc3)nn2-c2ccccc2Cl)ccc1-c1ccc(F)cc1

Reference: ChEMBL document CHEMBL1770108, “Design and synthesis of substituted N-(1,3-diphenyl-1H-pyrazol-5-yl)benzamides as positive allosteric modulators of the metabotropic glutamate receptor subtype 5” (Bioorg Med Chem Lett, 2011)
